Measured values reported in PMC6247064 (Cancer Science, 2018).
Converted amounts (≈) assume the structure as drawn.

Experiments:
[1] = Phase 1 study: noncompartmental plasma pharmacokinetics; format: in vivo, human; details: for C av,72 (average plasma concentration over 72 h): geometric mean (CV%)
How it was run: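 The test compound was given as a 1-h IV infusion at 80 or 105 mg/m2 every 14 days. Plasma levels were measured by validated LC/MS/MS and analysed noncompartmentally. C av,72 is the mean plasma concentration over 72 h after infusion. Accumulation ratio is cycle 2 day 1 AUC(0-24) divided by cycle 1 day 1 AUC(0-24). Values are geometric means.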

advanced solid tumors = details: cited from earlier work
[2] = tested on: BRCA wild-type recurrent high-grade serous ovarian cancer; details: phase 2, 8 of 28 women, intention-to-treat population; cited from earlier work
Calu-6 xenograft = details: cited from earlier work

For `COc1cccc(OCCCN)c1-c1cc(Nc2cnc(C#N)cn2)n[nH]1` [Prexasertib], the “C av,72 (average plasma concentration over 72 h)” value ([1]; 80 mg/m^2 1-h IV infusion, Cycle 1, day 1, N 6) was 23.1 (22) ng/mL, the “C av,72 (average plasma concentration over 72 h)” value ([1]; 80 mg/m^2 1-h IV infusion, Cycle 2, day 1, N 4) was 24.8 (16) ng/mL and the “C av,72 (average plasma concentration over 72 h)” value ([1]; 105 mg/m^2 1-h IV infusion, Cycle 1, day 1, N 6) was 30.0 (13) ng/mL. For the same compound, the “C av,72 (average plasma concentration over 72 h)” value ([1]; 105 mg/m^2 1-h IV infusion, Cycle 2, day 1, N 3) was 31.5 (22) ng/mL, the “Intercycle accumulation between cycle 1 and cycle 2” value ([1]; both treatment groups) was “no intercycle accumulation” and the “Best overall response of stable disease” value (advanced solid tumors; US phase 1, 15 of 45 patients) was 33%. For the same compound, the Partial response (advanced solid tumors; US phase 1, 45 patients, Two patients (SCC of the anus, SCC of the head and neck)) was 4%, the Recommended prexasertib dose (advanced solid tumors; US phase 1, administered once every 14 days) was 105 mg/m^2 and the “Patients with tumor shrinkage” value (advanced solid tumors; phase 1 trial in non-Japanese patients) was 10 of 34. For the same compound, the Partial responses [2] was 29%, the “IC50 derived from the single-agent Calu-6 xenograft model” value (Calu-6 xenograft; plasma concentration) was 0.0141 µg/mL (≈ 0.0386 µM) and the “Median AUC(0-72) predicted to achieve the maximal tumor response” value (Calu-6 xenograft; predicted from Calu-6 xenograft PK/pharmacodynamic model, monotherapy) was 1896 ng·h/mL.
